Experimental data taken from paper PMC11167341 (RSC Advances, 2024).

Key:
Type in all cases: cell-based
MCF-7 = experiment: Antiproliferative SRB assay, MCF-7; details: Homo sapiens, MCF7, 72 h, read-out: MCF-7 IC50 (μM) ± SD
Procedure, shortened: (§1)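 Cells from ATCC, grown in RPMI-1640 with 10% heat-inactivated FBS and penicillin–streptomycin at 37 °C, 5% CO2. They were trypsinized and seeded 24 h before treatment. Test compound was given at 0.01, 0.1, 1, 10 and 100 μg mL−1 for 72 h beside untreated controls. Cells were fixed in 10% TCA (1 h, 4 °C), stained with 0.4% SRB (10 min, dark), rinsed in 1% acetic acid, dissolved in Tris–HCl, and read at 540 nm.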

HepG2 = experiment: Antiproliferative SRB assay, HepG2; details: Homo sapiens, HepG2, 72 h, read-out: HepG2 IC50 (μM) ± SD
Procedure, shortened: as §1

HCT116 = experiment: Antiproliferative SRB assay, HCT116; details: Homo sapiens, HCT-116, 72 h, read-out: HCT116 IC50 (μM) ± SD
Procedure, shortened: as §1

EA.hy926 = experiment: SRB assay on normal cells EA.hy926; details: Homo sapiens, EA.hy 926, 72 h, read-out: EA.hy926 IC50 (μM) ± SD
Procedure, shortened: as §1

Compound | IC50 (MCF-7) | IC50 (HepG2) | IC50 (HCT116) | IC50 (EA.hy926)
O=C(NNc1nc(-c2ccccc2)cs1)c1cc2ccccc2oc1=O [6a, 2-Oxo-N′-(4-phenylthiazol-2-yl)-2H-chromene-3-carbohydrazide] | 72.9 µM | 36.5 µM | 82.5 µM | 31.9 µM
COc1cccc2c1C(=O)c1c(O)c3c(c(O)c1C2=O)C[C@@](O)(C(=O)CO)C[C@@H]3O[C@H]1C[C@H](N)[C@H](O)[C@H](C)O1 [Doxorubicin, reference compound] | 2.1 µM | 1.6 µM | 1.9 µM | 1.7 µM
N#CCC(=O)NNc1nc(-c2ccccc2)cs1 [compound 7, 2-cyano-N′-(4-phenylthiazol-2-yl)acetohydrazide] | 10.3 µM | 9.9 µM | 6.5 µM | 11.6 µM
